Assay results: ChEMBL document CHEMBL1140875, “DNA photocleavage by porphyrin-polyamine conjugates” (Bioorg Med Chem, 2009)
The source made the active and inactive calls. The calls are words filed in the database; no cut-off is given here.

What was measured:
[1] = Photostability assessed as residual absorbance at 2.5 mW/cm2 irradiation for 15 mins; assay type: physicochemical; settings: read-out: Stability
[2] = Photostability assessed as residual absorbance at 2.5 mW/cm2 irradiation for 30 mins; assay type: physicochemical; settings: read-out: Stability
[3] = Photostability assessed as residual absorbance at 2.5 mW/cm2 irradiation for 45 mins; assay type: physicochemical; settings: read-out: Stability
[4] = Photostability assessed as residual absorbance at 2.5 mW/cm2 irradiation for 60 mins; assay type: physicochemical; settings: read-out: Stability
[5] = Induction of singlet oxygen production at 1 uM after irradiation at 10 mW/cm2 in presence of 1,3-diphenylisobenzofuran; assay type: physicochemical
In short: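 Photosensitizer at 10^-6 M with DPBF at 6 × 10^-5 M in DMF/H2O (9/1). Illuminated at room temperature for 30 min with two 30 W white bulbs, 10 mW/cm2. DPBF absorbance decay read at 415 nm every 3 min.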

[6] = Lipophilicity, log P of the compound; assay type: physicochemical; settings: octanol/water
In short: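 1-Octanol/water partition at 25 °C with equal 3 mL phases and dye at 300 µM. Mixture vortexed and centrifuged. Aqueous and organic aliquots each diluted into MeOH, and dye concentration in each phase measured by absorption spectroscopy.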

DNA = experiment: Binding affinity to calf thymus DNA at 4 uM in phosphate buffer of pH 7.4 by UV-vis spectroscopy; assay type: nucleic-acid assay; settings: Bos taurus
In short: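 Porphyrin held at 4 × 10^-6 M in PBS pH 7.4 and read by UV–vis at the Soret maximum. Calf thymus DNA titrated in at base-pair concentrations from 1.2 × 10^-6 to 1.2 × 10^-5 M, base pair/porphyrin ratio 0.2 to 3. Change in the Soret band followed.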

Escherichia coli [7] = experiment: Induction of DNA photocleavage activity in Escherichia coli pBR322 plasmid assessed as nicked DNA form at 10 uM by gel electrophoresis
In short: (§1)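 Supercoiled pBR322 (0.25 µg in 10 µL) in 3 mM Tris–HCl, 0.3 mM EDTA, pH 8.0 at 25 °C, with 10 µM porphyrin. White light at 2.5 mW/cm2 from an 18 W lamp 4 cm away, for 15–120 min. Controls without porphyrin and/or without light. Products run on 0.7% non-denaturing agarose, SYBRsafe stain, transilluminator at 312 nm. Supercoiled, nicked and linear forms quantified as %.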

Escherichia coli [8] = experiment: Induction of DNA photocleavage activity in Escherichia coli pBR322 plasmid assessed as nicked DNA form at 10 uM after 15 mins irradiation at 2.5 mW/cm2 by gel electrophoresis; in short: as §1
Escherichia coli [9] = experiment: Induction of DNA photocleavage activity in Escherichia coli pBR322 plasmid assessed as nicked DNA form at 10 uM after 30 mins irradiation at 2.5 mW/cm2 by gel electrophoresis; in short: as §1
Escherichia coli [10] = experiment: Induction of DNA photocleavage activity in Escherichia coli pBR322 plasmid assessed as nicked DNA form at 10 uM after 60 mins irradiation at 2.5 mW/cm2 by gel electrophoresis; in short: as §1
Escherichia coli [11] = experiment: Induction of DNA photocleavage activity in Escherichia coli pBR322 plasmid assessed as nicked DNA form at 10 uM after 90 mins irradiation at 2.5 mW/cm2 by gel electrophoresis; in short: as §1
Escherichia coli [12] = experiment: Induction of DNA photocleavage activity in Escherichia coli pBR322 plasmid assessed as nicked DNA form at 10 uM after 120 mins irradiation at 2.5 mW/cm2 by gel electrophoresis; in short: as §1
Escherichia coli [13] = experiment: Induction of DNA photocleavage activity in Escherichia coli pBR322 plasmid assessed as linear DNA form at 10 uM after 90 mins irradiation at 2.5 mW/cm2 by gel electrophoresis; in short: as §1
Escherichia coli [14] = experiment: Induction of DNA photocleavage activity in Escherichia coli pBR322 plasmid assessed as linear DNA form at 10 uM after 120 mins irradiation at 2.5 mW/cm2 by gel electrophoresis; in short: as §1
Escherichia coli [15] = experiment: Induction of DNA photocleavage activity in Escherichia coli pBR322 plasmid assessed as supercoiled DNA form at 10 uM by gel electrophoresis
Escherichia coli [16] = experiment: Induction of DNA photocleavage activity in Escherichia coli pBR322 plasmid assessed as supercoiled DNA form at 10 uM after 15 mins irradiation at 2.5 mW/cm2 by gel electrophoresis; in short: as §1
Escherichia coli [17] = experiment: Induction of DNA photocleavage activity in Escherichia coli pBR322 plasmid assessed as supercoiled DNA form at 10 uM after 30 mins irradiation at 2.5 mW/cm2 by gel electrophoresis; in short: as §1
Escherichia coli [18] = experiment: Induction of DNA photocleavage activity in Escherichia coli pBR322 plasmid assessed as supercoiled DNA form at 10 uM after 60 mins irradiation at 2.5 mW/cm2 by gel electrophoresis; in short: as §1
Escherichia coli [19] = experiment: Induction of DNA photocleavage activity in Escherichia coli pBR322 plasmid assessed as supercoiled DNA form at 10 uM after 90 mins irradiation at 2.5 mW/cm2 by gel electrophoresis; in short: as §1
Escherichia coli [20] = experiment: Induction of DNA photocleavage activity in Escherichia coli pBR322 plasmid assessed as supercoiled DNA form at 10 uM after 120 mins irradiation at 2.5 mW/cm2 by gel electrophoresis; in short: as §1
Escherichia coli [21] = experiment: Induction of DNA photocleavage activity in Escherichia coli pBR322 plasmid assessed as nicked DNA form at 10 uM after 60 mins irradiation at 2.5 mW/cm2 by gel electrophoresis in presence of sodium azide
In short: (§2)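 pBR322 (0.25 µg) in 3 mM Tris–HCl, 0.3 mM EDTA, pH 8.0 with 10 µM porphyrin, irradiated 60 min in the presence of 100 mM sodium azide (singlet oxygen quencher) or 100 mM mannitol (hydroxyl radical scavenger). Controls without porphyrin, ± irradiation, with each additive. Read-out by agarose gel electrophoresis.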

Escherichia coli [22] = experiment: Induction of DNA photocleavage activity in Escherichia coli pBR322 plasmid assessed as supercoiled DNA form at 10 uM after 60 mins irradiation at 2.5 mW/cm2 by gel electrophoresis in presence of sodium azide; in short: as §2
Escherichia coli [23] = experiment: Induction of DNA photocleavage activity in Escherichia coli pBR322 plasmid assessed as nicked DNA form at 10 uM after 60 mins irradiation at 2.5 mW/cm2 by gel electrophoresis in presence of mannitol; in short: as §2
Escherichia coli [24] = experiment: Induction of DNA photocleavage activity in Escherichia coli pBR322 plasmid assessed as supercoiled DNA form at 10 uM after 60 mins irradiation at 2.5 mW/cm2 by gel electrophoresis in presence of mannitol; in short: as §2
Escherichia coli [25] = experiment: Induction of DNA photocleavage activity in Escherichia coli pBR322 plasmid at 10 uM after irradiation for 2 hrs by gel electrophoresis

C=CC1=C(C)c2cc3[nH]c(cc4nc(cc5[nH]c(cc1n2)c(C)c5CCC(=O)NCCCCC(=O)N(CCCN)CCCCNCCCN)C(CCC(=O)NCCCCC(=O)N(CCCN)CCCCNCCCN)=C4C)c(C)c3C=C
remaining at 0.25 h [1]: 100%
remaining at 0.5 h [2]: 100%
remaining at 0.75 h [3]: 100%
remaining at 1 h [4]: 97%
Activity [5]: Active
logP [6]: -0.51
Activity (DNA): Active
Activity (Escherichia coli [7]): 34%
Activity (Escherichia coli [8]): 55%
Activity (Escherichia coli [9]): 74%
Activity (Escherichia coli [10]): 93%
Activity (Escherichia coli [11]): 97%
Activity (Escherichia coli [12]): 97%
Activity (Escherichia coli [13]): 2%
Activity (Escherichia coli [14]): 2%
Activity (Escherichia coli [15]): 81%
Activity (Escherichia coli [16]): 45%
Activity (Escherichia coli [17]): 26%
Activity (Escherichia coli [18]): 7%
Activity (Escherichia coli [19]): 1%
Activity (Escherichia coli [20]): 1%
Activity (Escherichia coli [21]): 49%
Activity (Escherichia coli [22]): 51%
Activity (Escherichia coli [23]): 68%
Activity (Escherichia coli [24]): 32%
Activity (Escherichia coli [25]): Active
